Active and inactive are the calls of the source. The rule behind the calls is not given here.
Tests used:
[1] = Binding affinity to salmon sperm DNA assessed as increase in thermal melting temperature by spectrophotometric analysis; conditions: Salmonidae
[2] = Dissociation constant, pKa of the compound in 10 mM sodium phosphate buffer at pH 2 by UV spectroscopic analysis; assay type: physicochemical
[3] = Cytotoxicity against human HL60 cells assessed as cell viability reduction incubated for 72 hrs by alamar blue assay; assay type: functional, cell-based; conditions: HL-60, 72 h
Procedure, shortened: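 HL-60 cells in log phase, 40,000 per well, were treated in triplicate with compound at 10–100 µM (final, 1:100 from ddH2O stocks) or 1% ddH2O vehicle for 72 h at 37 °C. AlamarBlue was then added for 4.5 h in the dark and fluorescence read at ex 544/em 590 nm. Viability is blank-subtracted and expressed as % of vehicle. IC50 comes from a sigmoidal fit; ≥3 independent experiments.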

[4] = tested on: HL-60; assay: Induction of mitochondrial membrane depolarization in human HL60 cells at 50 to 100 uM after 48 hrs by JC1 staining-based flow cytometric analysis relative to vehicle control; assay type: functional, cell-based
Procedure, shortened: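 HL-60 cells at 200,000 cells/mL exposed 48 h to 0, 50 or 100 μM. Washed in PBS and stained with JC-1 (5 μM) 30 min at 37 °C. Resuspended in ice-cold PBS and read by flow cytometry: excitation 488 nm, emission 535 (green) and 595 nm (red). Rising green:red ratio scored as ΔΨm loss; % cells with loss reported. Mean ± SEM, ≥3 experiments.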

[5] = tested on: HL-60; assay: Induction of apoptosis in human HL60 cells assessed as caspase 3/7 activation at 50 to 100 uM after 48 hrs by caspase-glo luminescence assay relative to vehicle control; assay type: functional, cell-based
Procedure, shortened: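 HL-60 cells seeded at 20,000 cells/100 μl and treated 48 h with 0, 50 or 100 μM. Viability first measured by AlamarBlue. Cells then lysed with an equal volume of Caspase-Glo 3/7 reagent, shaken 1 h at room temperature in darkness, and luminescence read. Luminescence normalised to viability. Mean ± SEM, ≥3 experiments; P<0.05 taken as significant.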

[6] = Cytotoxicity against human MCF10A cells assessed as cell viability reduction at 50 to 100 uM incubated for 72 hrs by alamar blue-based fluorimetric assay; conditions: mcf-10a
Procedure, shortened: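 MCF-10A cells, 2000 per well, were allowed to attach for 24 h, then treated with 50 or 100 µM or with 1% ddH2O vehicle for 72 h. AlamarBlue (10% v/v) was added for 4.5 h at 37 °C in the dark and fluorescence read at ex 544/em 590 nm. Viability is expressed as % of vehicle after blank subtraction; mean ± S.E.M., ≥3 experiments.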

[7] = Cytotoxicity against mouse NIH/3T3 cells assessed as cell viability reduction at 50 to 100 uM incubated for 72 hrs by alamar blue-based fluorimetric assay; conditions: nih3t3, 72 h
Procedure, shortened: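 NIH/3T3 cells seeded at 10,000 cells/mL and left 24 h at 37 °C before treatment. Compound at 50 or 100 μM final for 72 h, vehicle 1% (v/v) ddH2O. AlamarBlue 10% (v/v) then added for 4.5 h in darkness at 37 °C. Fluorescence read at ex 544/em 590 nm, blank subtracted, expressed as % of vehicle control. Mean ± S.E.M., at least 3 experiments.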

[8] = tested on: HL-60; assay: Induction of apoptosis in human HL60 cells at 100 uM after 72 hrs by propidium iodide staining-based flow cytometric analysis; assay type: functional
Procedure, shortened: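 HL-60 cells seeded at 200,000 cells/mL and treated 72 h, vehicle 1% (v/v) ddH2O. Harvested by centrifugation, fixed overnight in ice-cold 70% EtOH/PBS at −20 °C, then PI-stained 30 min at 37 °C. Flow cytometry of 10,000 gated events. Apoptosis taken from pre-G1 (<2N DNA) peak. Mean ± S.E.M., ≥3 experiments.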

[9] = Cytotoxicity in human MCF10A cells assessed as induction of apoptosis at 50 to 100 uM after 72 hrs by propidium iodide staining-based flow cytometric analysis; assay type: cell-based; conditions: mcf-10a
Procedure, shortened: (§1)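 Cells seeded at 6000 cells per cm² and left 24 h, then given compound at 50 or 100 μM or vehicle (1% ddH2O) for 72 h. Trypsinised, fixed overnight at −20 °C in ice-cold 70% EtOH/PBS, then PI-stained 30 min at 37 °C. 10,000 gated events per sample. Sub-diploid (<2N, M1) cells scored as apoptotic. Mean ± S.E.M., ≥3 experiments.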

[10] = Cytotoxicity in mouse NIH/3T3 cells assessed as induction of apoptosis at 50 to 100 uM after 72 hrs by propidium iodide staining-based flow cytometric analysis; assay type: cell-based; conditions: nih3t3, 72 h; procedure, shortened: as §1
[11] = Cytotoxicity against human Kelly cells assessed as cell viability reduction incubated for 72 hrs by alamar blue assay; assay type: functional, cell-based
Procedure, shortened: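 Kelly cells, 6000 per well, were allowed to attach for 24 h, then treated in triplicate at 0.1–100 µM final or with ddH2O vehicle for 72 h at 37 °C. AlamarBlue was added for 4.5 h in the dark and fluorescence read at ex 544/em 590 nm. Blank-subtracted % of vehicle; IC50 from a sigmoidal dose-response fit; ≥3 independent experiments.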

[12] = Cell cycle arrest in human HL60 cells assessed as accumulation at pre-G1 phase at 50 uM after 24 hrs by propidium iodide staining-based flow cytometric analysis (reference value: 0.81 +/- 0.11%); assay type: functional; conditions: HL-60
[13] = Cell cycle arrest in human HL60 cells assessed as accumulation at pre-G1 phase at 50 uM after 48 hrs by propidium iodide staining-based flow cytometric analysis (reference value: 1.41 +/- 0.32%); assay type: functional; conditions: HL-60
[14] = Cell cycle arrest in human HL60 cells assessed as accumulation at pre-G1 phase at 50 uM after 72 hrs by propidium iodide staining-based flow cytometric analysis (reference value: 2.21 +/- 0.57%); assay type: functional; conditions: HL-60
[15] = Cell cycle arrest in human HL60 cells assessed as accumulation at G0/G1 phase at 50 uM after 24 hrs by propidium iodide staining-based flow cytometric analysis (reference value: 56.05 +/- 1.4%); assay type: functional; conditions: HL-60
[16] = Cell cycle arrest in human HL60 cells assessed as accumulation at G0/G1 phase at 50 uM after 48 hrs by propidium iodide staining-based flow cytometric analysis (reference value: 58.77 +/- 2.33%); assay type: functional; conditions: HL-60
[17] = Cell cycle arrest in human HL60 cells assessed as accumulation at G0/G1 phase at 50 uM after 72 hrs by propidium iodide staining-based flow cytometric analysis (reference value: 59.5 +/- 1.5%); assay type: functional; conditions: HL-60
[18] = Cell cycle arrest in human HL60 cells assessed as accumulation at S phase at 50 uM after 24 hrs by propidium iodide staining-based flow cytometric analysis (reference value: 24.46 +/- 1.15%); assay type: functional; conditions: HL-60
[19] = Cell cycle arrest in human HL60 cells assessed as accumulation at S phase at 50 uM after 48 hrs by propidium iodide staining-based flow cytometric analysis (reference value: 24.29 +/- 1.37%); assay type: functional; conditions: HL-60
[20] = Cell cycle arrest in human HL60 cells assessed as accumulation at S phase at 50 uM after 72 hrs by propidium iodide staining-based flow cytometric analysis (reference value: 23.58 +/- 1.38%); assay type: functional; conditions: HL-60
[21] = Cell cycle arrest in human HL60 cells assessed as accumulation at G2/M phase at 50 uM after 24 hrs by propidium iodide staining-based flow cytometric analysis (reference value: 16.73 +/- 0.59%); assay type: functional; conditions: HL-60
[22] = Cell cycle arrest in human HL60 cells assessed as accumulation at G2/M phase at 50 uM after 48 hrs by propidium iodide staining-based flow cytometric analysis (reference value: 11.35 +/- 1.05%); assay type: functional; conditions: HL-60
[23] = Cell cycle arrest in human HL60 cells assessed as accumulation at G2/M phase at 50 uM after 72 hrs by propidium iodide staining-based flow cytometric analysis (reference value: 10.53 +/- 0.81%); assay type: functional; conditions: HL-60
[24] = Cell cycle arrest in human HL60 cells assessed as accumulation at polyploid Gn phase at 50 uM after 24 hrs by propidium iodide staining-based flow cytometric analysis (reference value: 2.96 +/- 0.79%); assay type: functional; conditions: HL-60
[25] = Cell cycle arrest in human HL60 cells assessed as accumulation at polyploid Gn phase at 50 uM after 48 hrs by propidium iodide staining-based flow cytometric analysis (reference value: 3.02 +/- 0.56%); assay type: functional; conditions: HL-60
[26] = Cell cycle arrest in human HL60 cells assessed as accumulation at polyploid Gn phase at 50 uM after 72 hrs by propidium iodide staining-based flow cytometric analysis (reference value: 3.43 +/- 0.48%); assay type: functional; conditions: HL-60

## N=C(N)Oc1ccc(Oc2ccc(OC(=N)N)cc2)cc1
[1]
  ΔTm: 5 °C
[2]
  pKa: 10.4
[3]
  IC50: > 100 µM

## N=C(N)Oc1ccc(Sc2ccc(O)cc2)cc1
[4]
  Activity: Active
[5]
  Activity: Active
[6]
  Activity: Non-toxic
[7]
  Activity: Toxic
[8]
  Activity: 63.6%
[9]
  Activity: Non-toxic
[10]
  Activity: Non-toxic
[1]
  ΔTm: 2 °C
[3]
  IC50: 52.9 µM
[11]
  IC50: 33.9 µM
[12]
  Activity: 9%
[13]
  Activity: 55.5%
[14]
  Activity: 39.9%
[15]
  Activity: 11.2%
[16]
  Activity: 12.7%
[17]
  Activity: 18.2%
[18]
  Activity: 14.9%
[19]
  Activity: 10.4%
[20]
  Activity: 16.2%
[21]
  Activity: 52.4%
[22]
  Activity: 5.98%
[23]
  Activity: 8.67%
[24]
  Activity: 11.6%
[25]
  Activity: 15.3%
[26]
  Activity: 15.8%

From ChEMBL document CHEMBL3808379, “Isouronium and N-hydroxyguanidinium derivatives as Cell growth inhibitors: A comparative study” (Eur J Med Chem, 2016)
